Assay outcomes as filed in PubChem.
The list is not random: actives were taken first. Their share in the collection is about 4.9%.
STAT3 inh – IL-6 driven STAT3 reporter inhibitors, primary screen, U3A cells, luciferase, luminescence, MLSCN library. IL-6 STAT3-luciferase reporter; host cell line lacks STAT1. inhibition, % at 5.5 µM. 190,000 compounds, 0.89% hits. AID 862, 2007;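 active = inhibition above the mean inhibition across all screened compounds plus 3 SD, cut at about 44% in these data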
STAT1 inh – STAT1 signaling inhibitors, primary screen, cell-based, HTS, luciferase reporter; NIH 3T3 STAT1-luciferase reporter, IFN-gamma, luminescence; inhibition, % at 5.5 µM; AID 920, 2007; 200,000 compounds, 0.35% hits;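 active = inhibition above a set limit, the mean inhibition across all tested compounds plus 3 SD, cut at about 34% in these data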
FLuc inh counter – firefly luciferase enzyme inhibitors, primary screen, artefact control for luciferase-based inhibitor screens, biochemical, luminescence, ATPLite | Luciferin 4-monooxygenase (Photinus pyralis), P08659 | 10 min | inhibition, % at 10 µM | 200,000 compounds, 1.5% hits;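 active = inhibition above about 50% when tested at 10 µM, limit read from the data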
Target sequence (P08659 whole entry, looked up): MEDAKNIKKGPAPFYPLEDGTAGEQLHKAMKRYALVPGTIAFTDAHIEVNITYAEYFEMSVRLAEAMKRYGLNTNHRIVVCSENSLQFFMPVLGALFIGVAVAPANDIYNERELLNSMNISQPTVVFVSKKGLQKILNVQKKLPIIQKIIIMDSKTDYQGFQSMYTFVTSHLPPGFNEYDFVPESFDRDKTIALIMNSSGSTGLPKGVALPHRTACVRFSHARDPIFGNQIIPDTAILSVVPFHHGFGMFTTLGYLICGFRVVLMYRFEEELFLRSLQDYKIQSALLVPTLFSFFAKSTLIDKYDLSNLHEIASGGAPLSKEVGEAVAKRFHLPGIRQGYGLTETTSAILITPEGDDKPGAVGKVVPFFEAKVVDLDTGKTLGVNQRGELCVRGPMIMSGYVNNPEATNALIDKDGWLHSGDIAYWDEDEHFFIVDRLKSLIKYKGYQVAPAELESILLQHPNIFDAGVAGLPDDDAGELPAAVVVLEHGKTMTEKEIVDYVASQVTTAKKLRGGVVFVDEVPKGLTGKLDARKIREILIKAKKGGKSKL
STAT3 activator – IL-6 driven STAT3 reporter potentiators, primary screen, U3A cells, luciferase, luminescence, MLSCN library; IL-6 STAT3-luciferase reporter; 100% = signal with IL-6 EC80 alone; activation (% of control), % at 5.6 µM; 190,000 compounds, 0.91% hits; AID 871, 2007;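 active = activation above the screen-wide mean of compound activation plus 3 SD, cut at about 130% in these data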
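Test system: STAT3-luciferase reporter U3A cells; Detection: reporter luminescence signal; Times: 1 h compound pre-exposure, 6 h IL-6 stimulation, 37 °C; Benchmarks: IL-6-only high control; Also added: IL-6 stimulus at 33 ng/mL final.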
FLuc stim CS – FLuc activators, initial screening, artefact control for FLuc-dependent activation tests, biochemical, ATPlite luminescence; Luciferin 4-monooxygenase (Photinus pyralis), P08659; ATPlite luciferase biochemical, 10 min; 0 = ATP-free wells, 1 = DMSO control; activation factor at 10 µM; 200,000 tested, under 10 active;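 active = luciferase activation factor, scaled between plate controls, of at least 2 with compound at 10 µM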
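Assay system – cell-free luciferase reagent · Medium – PBS-based ATP solution · Dosing – test compounds dosed from 2 mM stocks in 100% DMSO · Timing – 10 min, room temperature · Technique – light output (luminescence) · Measure – luminescence gain marking luciferase activators · Controls – No-ATP low control, compound-free enzyme-plus-ATP high control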
STAT1 act – STAT1 signaling activators, primary screen, cell-based, HTS, luciferase reporter; NIH 3T3 STAT1-luciferase reporter, IFN-gamma, luminescence; 100% = IFN-gamma alone, no compound; 200,000 compounds, 2.6% hits; activation (% of control), % at 5.5 µM;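 active = activation above the screen-wide mean activation plus 3 SD, cut at about 130% in these data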
Hits are given with their value; . = inactive; / = not tested or not shown.

SMILES | STAT3 inh | STAT1 inh | FLuc inh counter | STAT3 activator | FLuc stim CS | STAT1 act
C#CCSc1nnc(-c2ccc(C)cc2)o1 | . | . | 55.5 | . | . | 128.8
Cc1ccc(NC(=O)Nc2ncccc2C)cc1 | . | . | . | . | . | 148.9
Cc1ccc(C)c(NC(=S)Nc2ncccc2C)c1 | . | . | . | . | . | 131.5
Cc1ccc(C(=O)N/N=C/c2ccc([N+](=O)[O-])s2)cc1 | 76 | 80 | . | . | . | .
COc1ccc(OCCSc2nnc(Cc3cccc4ccccc34)n2N)cc1 | . | . | . | . | . | .
Cc1ccc(N(C(=O)CNC(=O)c2ccco2)C(C(=O)NC2CCCC2)c2cccnc2)cc1C (stereo not drawn) | . | . | . | . | . | .
CC(=O)c1cc2c(cc1NS(=O)(=O)c1ccc(F)cc1)OCO2 | . | . | . | . | . | .
O=c1c(Br)c(NCc2ccccc2)cnn1-c1ccc(F)cc1 | . | . | . | . | . | 129.3
COc1ccc2nc(SCC(=O)N3CCCCCC3)c(C#N)cc2c1 | . | . | . | . | . | .
COC(=O)Nc1nnc(-c2ccccc2Cl)s1 | . | . | 55.0 | . | . | .
CC(=O)Nc1sc2c(c1C#N)CCCC2 | . | . | . | . | . | .
O=C(Cn1cnc2ccccc2c1=O)c1ccc2c(c1)OCCO2 | . | . | . | . | . | 137
Cc1ccc(/C=C2/SC(=O)N(CC(=O)N3CCOCC3)C2=O)s1 | . | . | . | . | . | .
CCOC(=O)c1cnn(-c2ccc(C)cc2)c1N | . | . | . | . | . | .
CC(=O)Oc1ccc(C(=O)NCCc2ccccc2)cc1 | . | . | 51.1 | . | . | .
COc1ccc(C(=O)Nc2ccccc2C(=O)N/N=C/c2cccc3ccccc23)cc1 | 80 | 39 | 97 | . | . | .
CC(=O)NC1C(Oc2ccc3c(C)cc(=O)oc3c2)OC(COC(C)=O)C(OC(C)=O)C1OC(C)=O (stereo not drawn) | . | . | . | . | . | .
Brc1ccccc1-c1nc(-c2ccccc2)no1 | . | . | 73 | . | . | 147
O=C(NC(=S)Nc1ccc2c(c1)OCO2)c1ccc(Cl)cc1 | . | . | . | . | . | 130
O=C(CCc1nnc(Cc2cccc(C(F)(F)F)c2)o1)NCC(F)(F)F | . | . | . | . | . | .
O=C(Nc1ccccc1)Nc1cccc2nsnc12 | . | . | . | . | . | 140
O=C(Cn1nnc2ccccc21)NCc1ccccc1 | . | . | . | . | . | 144
CC(CCc1ccccc1)NC(=O)c1ccc(C(=O)NC(C)CCc2ccccc2)cc1 (stereo not drawn) | 59.7 | . | . | . | . | .
O=C(c1ccc(-c2nc3ccccc3s2)s1)N1CCOCC1 | 98.5 | 76.9 | 96.0 | . | . | .
COC(=O)C1=C(C)NC(C)=C(C(=O)OC)C1c1ccc2ccccc2n1 | . | . | . | . | . | .
SMILES | STAT3 inh | STAT1 inh | FLuc inh counter | STAT3 activator | FLuc stim CS | STAT1 act
O=C(O)c1cccnc1Nc1ccc(Cl)cc1 | . | . | . | . | . | 142.7
O=C1C=C(NCCN2CCOCC2)C(=O)c2cnccc21 | 83 | 53 | . | . | . | .
COc1ccc(CNC(=O)c2ccc(C(C)(C)C)cc2)cc1 | . | . | . | . | . | 137.6
c1ccc2c(Nc3nnc(-c4ccncc4)s3)cccc2c1 | . | . | 52 | . | . | .
Cc1cc(C(=O)Cn2nc(C(=O)O)c3ccccc3c2=O)c(C)n1CCc1ccc(Cl)cc1 | . | . | . | . | . | .
O=C(NCCCc1ccccc1)c1cnc2n(c1=O)CCS2 | . | . | . | . | . | 138.8
N#Cc1c(Cl)nc(SCc2ccccc2)nc1-c1ccccc1 | . | . | . | . | . | .
COc1ccc(/C=N/N=C2\SC(CC(=O)O)C(=O)N2c2ccccc2)c(OC)c1 (stereo not drawn) | . | . | . | . | . | .
CCCCc1ccc(NC(=O)CC(C)C)cc1 | . | . | . | . | . | .
Nc1nnc(SCC(=O)c2ccco2)s1 | . | . | . | . | . | .
Cc1ccc(/C=C/C(=O)N2CCC(Cc3ccccc3)CC2)cc1 | . | . | . | . | . | .
C=CCn1c(C)cc(C(=O)CN2NS(=O)(=O)c3ccccc3C2=O)c1C | . | . | 55.4 | . | . | 142.8
CC(=C/c1ccccc1)/C=N/NC(=O)c1ccc2nc[nH]c2c1 | . | . | 82 | . | . | .
CN(C)S(=O)(=O)c1cc(NC(=O)c2cc(=O)[nH]c3ccccc23)ccc1Cl | . | . | . | . | . | .
COc1cc(C)c(NC(=S)Nc2ccc(Cl)c(Cl)c2)cc1OC | . | . | . | . | . | .
CC(C)OC(=O)c1cc2ccccc2[nH]1 | . | . | . | . | . | .
CC(/C=N/NC(=O)c1ccncc1)=C\c1ccccc1 | . | . | 61 | . | . | .
CC(=O)OCC(=O)Nc1ccc(SC(F)F)cc1 | . | . | . | . | . | .
COc1cccc2sc(N(C)c3ccccc3)nc12 | . | . | 85.4 | . | . | 150.2
CCOc1cnc(-c2ccc(OC)cc2)o1 | . | . | . | . | . | 135.0
O=C(Nc1cccc(C(=O)O)c1)Nc1ccccc1Cl | 89 | 79 | . | . | . | .
O=C(Cc1cccs1)N/N=C/C(Cl)=C/c1ccccc1 | . | . | . | . | . | 147
Cc1ccnc(NC(NC(=O)C(C)C)(C(F)(F)F)C(F)(F)F)c1 | . | . | . | . | . | .
Cc1ccc(Oc2ccc(Oc3ccc(C)cc3)nn2)cc1 | . | . | . | . | . | .
Nc1ccccc1C(=O)N/N=C1\C2CN3CCN(C2)CC1(c1ccccc1)C3 | . | . | . | . | . | 129.8
COc1ccc(N(C(=O)Cn2nnc(-c3ccccc3F)n2)C(C(=O)NCC2CCCO2)c2ccc(Cl)cc2)cc1 (stereo not drawn) | . | . | . | . | . | .
CON1C(=O)C(=O)N(OC)C(C)(C)C1(C)C | . | . | . | . | . | .
Cc1ccc(-c2nnc(SCc3ccccc3F)o2)cc1 | . | . | . | . | . | 135.2
O=C(/C=C/c1ccc(S(=O)(=O)NCc2ccco2)cc1)N1CCN(c2ccccc2)CC1 | . | . | . | . | . | .
Cc1ccc(S(=O)(=O)/N=C2/C=C(C3C(=O)CC(C)(C)CC3=O)C(=O)c3ccccc32)cc1 | . | . | . | . | . | .
